Laboratory results taken from ChEMBL document CHEMBL4765328 (Eur J Med Chem, 2020).
Active and inactive are the calls of the source. The rule behind the calls is not given here.

Experiments:
HeLa [1] = assay: Induction of apoptosis in human HeLa cells assessed as necrotic cells at 10 nM measured after 24 hrs by Annexin V-FITC/propidium iodide staining based flow cytometry (reference value: 2.26 %); format: functional
HeLa [2] = assay: Antiproliferative activity against human HeLa cells assessed as inhibition of cell growth; format: functional, cell-based
Summary of the method: (§1)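 Growth inhibition of cancer cell lines read from dose-response curves; IC50 as mean ± SEM of at least three independent experiments.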

HUVEC [3] = assay: Antivascular activity against HUVEC assessed as effect on meshes area in preformed capillary like tube network at 10 nM incubated for 1 hr by imaging analysis; format: functional, cell-based; details: Homo sapiens
Summary of the method: (§2)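 HUVECs used at passages 1–6 in M200 with low-serum growth supplement. 6 x 10^4 cells seeded on gelled Matrigel (37 °C, 30 min) and left 6 h to form tubes. Preformed networks then treated 1 h at 10 or 100 nM and photographed at five fields per well. Image analysis gave segment length, mesh area and number, covered area and branch points; three independent experiments.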

Daoy [4] = assay: Antiproliferative activity against human Daoy cells assessed as inhibition of cell growth; format: functional, cell-based
Summary of the method: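 Compounds from 10 mM DMSO stocks; final DMSO ≤0.25%. Growth inhibition of cancer cell lines read from dose-response curves; IC50 as mean ± SEM of at least three independent experiments.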

HeLa [5] = assay: Induction of mitochondrial membrane potential loss in human HeLa cells assessed as cells with depolarized mitochondrial membrane at 10 nM after 48 hrs by JC-1 dye-based flow cytometric analysis (reference value: 5.7 %); format: functional
Daoy [6] = assay: Potency index, ratio of CA-4 IC50 to compound IC50 for human Daoy cells assessed as inhibition of cell growth; format: functional
HeLa [7] = assay: Induction of apoptosis in human HeLa cells assessed as increase in cleavage of caspase 9 at 10 nM after 24 hrs by Western blot analysis; format: functional, cell-based
Summary of the method: (§3)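 HeLa cells treated 24 or 48 h, then washed in cold PBS and lysed in 0.1% Triton X-100/RNase A at 0 °C. Lysates were cleared at 15,000 x g. 10 µg protein was run on SDS-PAGE and blotted to PVDF, blocked in 5% BSA, and probed 2 h at room temperature with primary antibodies. HRP secondary and ECL detection followed; β-actin reprobe served as loading control.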

[8] = Antitumor activity mouse E0771 cells implanted in C57BL/6 mouse assessed as reduction tumor mass at 5 mg/kg, ip administered every other day relative to control; format: functional, EO771; design: scale not given: the % may be the effect or the level left
Summary of the method: (§4)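 Seven-week-old female C57BL/6 mice received 4 x 10^5 E0771 cells orthotopically in the mammary fat pad and were randomized once tumors were palpable. Dosing was ip every other day at 5 or 15 mg/kg, with DMSO vehicle in 100 µL. Caliper volume was V=(D×d²)/2, and tumor weight was taken at endpoint; n=5/group. Analysis used two-way ANOVA with Bonferroni.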

HL-60 = assay: Antiproliferative activity against human HL-60 cells assessed as inhibition of cell growth; format: functional, cell-based; summary of the method: as §1
HeLa [9] = assay: Induction of microtubule network depolymerization in human HeLa cells assessed as appearance of disorganised microtubules at 100 nM after 24 hrs by immunofluorescence staining based confocal microscopic analysis; format: cell-based
Summary of the method: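 HeLa cells treated 24 h at 10, 50 or 100 nM. They were then fixed in cold 4% formaldehyde for 15 min and stained with anti-β-tubulin for 2 h at room temperature. Alexa 488 secondary and DAPI counterstain followed; imaged by confocal microscopy at 20X.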

HeLa [10] = assay: Downregulation of MAD-2 expression in human HeLa cells at 10 nM after 24 hrs by Western blot analysis; format: functional, cell-based; summary of the method: as §3
HeLa [11] = assay: Induction of apoptosis in human HeLa cells assessed as early apoptotic cells at 10 nM measured after 48 hrs by Annexin V-FITC/propidium iodide staining based flow cytometry (reference value: 2.1 %); format: functional
HeLa [12] = assay: Induction of mitochondrial membrane potential loss in human HeLa cells assessed as cells with polarized mitochondrial membrane at 10 nM after 24 hrs by JC-1 dye-based flow cytometric analysis (reference value: 94.3 %); format: functional
[13] = Cytotoxicity against human PBL assessed as inhibition of cell growth; format: cell-based; details: peripheral blood lymphocytes (PBL)
Summary of the method: (§5)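 Peripheral blood lymphocytes from healthy donors, tested either unstimulated or stimulated with PHA; DMSO ≤0.25% final. Values are mean ± SEM of three separate experiments.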

[14] = Antitumor activity mouse E0771 cells implanted in C57BL/6 mouse assessed as reduction tumor mass at 15 mg/kg, ip administered every other day relative to control; format: functional, EO771; design: scale not given: the % may be the effect or the level left; summary of the method: as §4
HT-29 = assay: Antiproliferative activity against human HT-29 cells assessed as inhibition of cell growth; format: functional, cell-based; summary of the method: as §1
Bos taurus [15] = species on record: Bos taurus; assay: Inhibition of [3H]colchicine binding to bovine brain tubulin at 5 uM relative to control
Summary of the method: (§6)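 [3H]colchicine binding to purified tubulin, with tubulin at 0.5 µM and colchicine at 5 µM. Compounds tested at 5 and 0.5 µM. CA-4 was run in contemporaneous experiments for comparison.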

[16] = Cytotoxicity against normal human astrocytes assessed as inhibition of cell growth; format: cell-based, Astrocyte
HUVEC [17] = assay: Antivascular activity against HUVEC assessed as effect on segment length in preformed capillary like tube network at 10 nM incubated for 1 hr by imaging analysis; format: functional, cell-based; details: Homo sapiens; summary of the method: as §2
Bos taurus [18] = species on record: Bos taurus; assay: Inhibition of [3H]colchicine binding to bovine brain tubulin at 0.5 uM relative to control; format: tissue-based; summary of the method: as §6
HeLa [19] = assay: Induction of apoptosis in human HeLa cells assessed as reduction in mcl-1 protein expression at 10 nM after 24 hrs by Western blot analysis; format: functional, cell-based
HeLa [20] = assay: Induction of apoptosis in human HeLa cells assessed as late apoptotic cells at 10 nM measured after 24 hrs by Annexin V-FITC/propidium iodide staining based flow cytometry (reference value: 6.07 %); format: functional
[21] = Cytotoxicity against PHA-stimulated human PBL assessed as inhibition of cell growth; format: cell-based; details: PHA-stimulated peripheral blood lymphocytes (PBL); summary of the method: as §5
HUVEC [22] = assay: Antivascular activity against HUVEC assessed as inhibition of capillary like tube formation at 100 nM incubated for 1 hr by matrigel based assay; format: functional, cell-based; details: Homo sapiens; summary of the method: as §2
HeLa [23] = assay: Downregulation of MAD-2 expression in human HeLa cells at 10 nM after 48 hrs by Western blot analysis; format: functional, cell-based; summary of the method: as §3

CCOc1ccc2c(C(=O)c3cc(OC)c(OC)c(OC)c3)c(N)oc2c1
Activity (HeLa [1]): 14.77% | IC50 (HeLa [2]): 2.8 nM | Activity (HUVEC [3]): Active | IC50 (Daoy [4]): 0.005 nM | Activity (HeLa [5]): 54.7% | Ratio IC50 (Daoy [6]): 2460 | Activity (HeLa [7]): Active | Activity [8]: 16.9% | IC50 (HL-60): 2.7 nM | Activity (HeLa [9]): Active | Activity (HeLa [10]): Active | Activity (HeLa [11]): 23.53% | Activity (HeLa [12]): 75.7% | GI50 [13]: 8700 nM | Activity [14]: 45.7% | IC50 (HT-29): 2.1 nM | inhibition (Bos taurus [15]): 99% | GI50 [16]: > 10000 nM | Activity (HUVEC [17]): Active | inhibition (Bos taurus [18]): 86% | Activity (HeLa [19]): Active | Activity (HeLa [20]): 14.05% | GI50 [21]: > 10000 nM | Activity (HUVEC [22]): Active | Activity (HeLa [23]): Active
